Bioassay records deposited in PubChem by The Scripps Research Institute Molecular Screening Center.
NPY-Y1 antag: NPY-Y1 (human) receptor antagonism; hit rate 1% among 200,000; inhibition, % at 3.6 µM; AID 1040; HEK293-CNG Y1 cells, membrane potential fluorescence; NPY at EC95, then isoproterenol;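 active = inhibition above the campaign mean inhibition of all tested compounds plus 3 SD, cut at about 20% in these data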;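 also: 0% = DMSO wells given NPY plus isoproterenol and 100% = isoproterenol alone without NPY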
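Material: HEK293 cells co-expressing NPY Y1 receptor and cyclic-nucleotide gated channel. Timing: compound incubation 1 h at room temperature, readout 45 min post-stimulation. Signal: fluorescence, membrane potential probe.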
NPY Y2 blocker: NPY-Y2 (human) receptor antagonism | P49146 | NPY-Y2 expressing cells, antagonist mode | inhibition, % at 2.7 µM | hit rate 0.99% among 140,000 | AID 793; in the data active = inhibition above about 17%;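 also: 0% = vehicle with agonist challenge and 100% = reference antagonist with challenge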
NPY2 pot ag: potentiates or activates human NPY-Y2 receptor; P49146; cells expressing NPY-Y2, potentiator/agonist read-out; activation, % at 3.6 µM; hit rate 0.45% among 220,000; AID 1359; in the data active = activation above about 27%;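 also: cells stimulated with NPY near EC25 plus isoproterenol at EC100; 0% = vehicle plus submaximal agonist and 100% = vehicle plus saturating agonist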
S1P4 antagonist: human S1P4 receptor antagonism; S1P4-expressing cells, antagonist mode, reporter read-out; inhibition, % at 4.98 µM; hit rate 0.26% among 220,000; AID 1510; in the data active = inhibition above about 29%;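 also: 0% = wells stimulated with agonist and 100% = vehicle wells without agonist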
Target sequence (O95977 whole entry, looked up): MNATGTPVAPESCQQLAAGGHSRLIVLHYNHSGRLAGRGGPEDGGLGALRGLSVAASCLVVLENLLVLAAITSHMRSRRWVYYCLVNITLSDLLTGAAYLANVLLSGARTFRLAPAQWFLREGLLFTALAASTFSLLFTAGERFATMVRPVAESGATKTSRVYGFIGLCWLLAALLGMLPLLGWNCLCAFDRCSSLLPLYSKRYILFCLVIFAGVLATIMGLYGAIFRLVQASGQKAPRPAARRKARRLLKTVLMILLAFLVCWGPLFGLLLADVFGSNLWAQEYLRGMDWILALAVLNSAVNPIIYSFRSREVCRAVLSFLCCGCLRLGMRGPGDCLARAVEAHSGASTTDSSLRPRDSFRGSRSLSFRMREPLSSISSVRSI
NPY1 pot ag: human NPY-Y1 potentiation or agonism, primary screen | NPY-Y1 expressing cells, potentiator/agonist activation | activation, % at 3.6 µM | P25929 | hit rate 0.37% among 220,000; in the data active = activation above about 33%, passing the limit was not always enough;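 also: cells stimulated with NPY at EC10 then isoproterenol at EC100; 0% = low agonist plus stimulus and 100% = saturating agonist plus stimulus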
S1P4 agonist: human S1P4 receptor agonism; O95977; S1P4-expressing cell line, agonist reporter assay; activation, % at 4.98 µM; hit rate 0.35% among 220,000; AID 1509; in the data active = activation above about 11%;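 also: 0% = DMSO vehicle and 100% = reference agonist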
NPY-Y1 pot conf: human NPY-Y1 potentiation or agonism, confirmation; shares compounds with NPY1 pot ag; hit rate 20% among 280; cell-based NPY-Y1 potentiator/agonist assay; AID 1546; activation, % at 3.6 µM; in the data active = activation above about 45%;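 also: cells challenged with NPY at its EC10 plus isoproterenol stimulus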
NPY-Y2 counter: potentiates or activates NPY-Y2, counter-screen for NPY-Y1 hits | AID 1649 | shares compounds with NPY1 pot ag | HEK293-CNG cells, membrane-potential fluorescence (FLIPR), 1536-well | hit rate 20% among 280 | activation, % at 3.6 µM; in the data active = activation above about 33%
NPY-Y1 ag: human NPY-Y1 agonism as potentiator counter-screen. shares compounds with NPY1 pot ag. HEK293 Y1-CNGC, membrane potential fluorescence, agonist mode. activation, % at 3.6 µM. hit rate 50% among 280;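 active = percent activation above the mean of DMSO-only control wells plus 3 SD of those wells, cut at about 18% in these data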;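 also: cells challenged with isoproterenol plus Ro 20-1724 with no NPY in test wells; Y1 agonism lowers isoproterenol-driven cAMP and reduces probe fluorescence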
NPY-Y2 agonist: counter-screen for NPY-Y1 potentiators or agonists: agonists of NPY-Y2 | AID 1698 | activation, % at 3.6 µM | shares compounds with NPY1 pot ag | HEK293 Y2-CNGC, membrane potential fluorescence, agonist mode | hit rate 67% among 280;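 active = activation above the solvent-only control wells' mean plus 3 SD, cut at about 11% in these data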;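 also: 0% = DMSO with isoproterenol and 100% = 40 nM NPY maximal response; agonism lowers cAMP so well fluorescence drops in active wells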
CNGC counter: counter-screen for NPY-Y1 potentiators or agonists: CNG channel inhibitors; shares compounds with NPY1 pot ag; HEK293-CNG parental, isoproterenol cAMP, membrane potential fluorescence; inhibition, % at 3.6 µM; hit rate 42% among 280;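 active = inhibition above the mean of stimulated solvent-only control wells plus 3 SD, cut at about 22% in these data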;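 also: 0% = isoproterenol-stimulated DMSO wells and 100% = unstimulated DMSO wells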
Active calls of the source: *; x = no result given. Hits are enriched below; roughly 2.4% of the tested compounds scored in any of these assays.

SMILES	NPY-Y1 antag	NPY Y2 blocker	NPY2 pot ag	S1P4 antagonist	NPY1 pot ag	S1P4 agonist	NPY-Y1 pot conf	NPY-Y2 counter	NPY-Y1 ag	NPY-Y2 agonist	CNGC counter
Cc1cc(/C=N/n2cnnc2)c(C)n1-c1ccc(Cl)cc1Cl	5.8	10.1	-6.0	-50.3	7.6	-3.0	x	x	x	x	x
CCc1nc2ccccc2nc1N1CCN(S(=O)(=O)c2ccc(Cl)cc2)CC1	x	x	-0.1	-4.0	-30.2	-0.3	x	x	x	x	x
CCCC(=O)Nc1ccc(NC(=O)CCc2ccccc2)cn1	-5.4	3.0	16.5	-13.9	52.3*	-0.8	-1.3	0.5	-7.5	5.7	3.3
COCCCNC(=O)c1ccccc1C(F)(F)F	x	x	7.8	-3.9	-19.6	-0.3	x	x	x	x	x
O=C(Cn1cnc2c(nnn2Cc2ccc(F)cc2)c1=O)OCc1ccccc1	-2.9	4.0	10.8	-6.1	-1.7	-0.7	x	x	x	x	x
Cc1ccc(OCC(O)CN2CCN(c3ccccc3)CC2)cc1 (configuration not stated)	5.8	9.9	-22.1	-1.6	-14.9	-2.4	x	x	x	x	x
Cc1ccc(-c2nc(Nc3ccc(N4CCOCC4)cc3)c3ccccc3n2)cc1	x	x	36.9	12.1	53.2*	0.3	50.8*	41.8*	58.1*	45.4*	58.2*
Cc1nc(C)c(-c2csc(Nc3cccnc3)n2)s1	-15.8	-6.7	25.9	-34.0	40.1*	-1.1	51.1*	41.4*	52.6*	52.0*	41.4*
COCCCNCC(O)COc1ccccc1F (configuration not stated)	-0.6	x	25.7	-11.2	49.1*	0.5	30.4	24.7	30.8*	26.8*	3.5
Cc1ccc(Cn2nnc3c(=O)n(CC(=O)OCc4ccccc4)cnc32)cc1	-8.1	5.3	27.8	-3.9	48.5*	2.4	13.9	6.5	18.2*	11.0*	29.7*
CN1c2ccccc2-c2nc3ccccc3n2C1c1ccccn1 (configuration not stated)	-0.7	2.2	5.0	2.1	-1.1	3.1	x	x	x	x	x
COc1cccc(NC(=O)C(Sc2nnc(-c3ccncc3)n2-c2ccc(Cl)cc2)c2ccccc2)c1 (configuration not stated)	-6.1	2.0	23.1	-3.0	51.5*	-1.5	59.7*	54.4*	63.5*	39.8*	60.3*
CC(C)(C)c1ccc(Oc2ccc(N)cn2)cc1	x	x	38.5	0.0	48.7*	0.2	41.0	40.4*	19.6*	40.2*	33.8*
Cc1[nH]c2ccccc2c1C(=O)CN1C(=O)NC(C)(c2ccc(Cl)cc2Cl)C1=O (configuration not stated)	-1.0	-4.8	27.8	3.2	55.8*	-0.8	43.6	31.7	32.0*	18.1*	27.0*
CCCCSc1nc2c(=O)[nH][nH]c(=O)c2n1Cc1ccccc1	7.5	2.9	-5.3	-7.0	-0.9	0.0	x	x	x	x	x
CCOC(=O)C(Cc1ccccc1)C(=O)Nc1ccc(N(CC)CC)cc1 (configuration not stated)	-0.4	2.2	7.8	-13.7	45.7*	5.6	49.8*	23.1	31.1*	18.9*	14.2
Cc1[nH]n(-c2ccc([N+](=O)[O-])cc2)c(=O)c1C=NCCN1CCN(C(=O)c2cccc(F)c2)CC1	-2.6	1.6	5.6	8.0	46.8*	-2.5	15.0	5.0	10.5	2.0	6.6
